Reference: BindingDB's records for doi:10.1128/AAC.00443-09 (University of Medicine and Dentistry of New Jersey, 2009)

How the values were obtained:
[1] = target: 1,3-beta-glucan synthase (Candida glabrata, UniProt F5BCZ9, S663P); test: Inhibition of Candida glabrata isolate 3830 1,3-beta-D-glucan synthase wild type Fks1p/Fks2p S663P mutant
Outline: (§1)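 Cells grown in YPD broth at 35°C with vigorous shaking to early stationary phase. Membrane protein extracted and glucan synthase partially purified by product entrapment. Filtration polymerization assay measured [3H]glucose incorporation into product, started by adding enzyme. Echinocandin serial dilutions spanned 0.01–10,000 ng/ml, with 1% DMSO controls for anidulafungin. IC50 from variable-slope sigmoidal fit.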

[2] = target: 1,3-beta-glucan synthase (Candida glabrata, UniProt F5BCZ9, P667T); test: Inhibition of Candida glabrata isolate 51916 1,3-beta-D-glucan synthase wild type Fks1p/Fks2p P667T mutant; outline: as §1
Sequence of 1,3-beta-glucan synthase (Candida glabrata, UniProt F5BCZ9, P667T) (F5BCZ9 entry or part of it P667T): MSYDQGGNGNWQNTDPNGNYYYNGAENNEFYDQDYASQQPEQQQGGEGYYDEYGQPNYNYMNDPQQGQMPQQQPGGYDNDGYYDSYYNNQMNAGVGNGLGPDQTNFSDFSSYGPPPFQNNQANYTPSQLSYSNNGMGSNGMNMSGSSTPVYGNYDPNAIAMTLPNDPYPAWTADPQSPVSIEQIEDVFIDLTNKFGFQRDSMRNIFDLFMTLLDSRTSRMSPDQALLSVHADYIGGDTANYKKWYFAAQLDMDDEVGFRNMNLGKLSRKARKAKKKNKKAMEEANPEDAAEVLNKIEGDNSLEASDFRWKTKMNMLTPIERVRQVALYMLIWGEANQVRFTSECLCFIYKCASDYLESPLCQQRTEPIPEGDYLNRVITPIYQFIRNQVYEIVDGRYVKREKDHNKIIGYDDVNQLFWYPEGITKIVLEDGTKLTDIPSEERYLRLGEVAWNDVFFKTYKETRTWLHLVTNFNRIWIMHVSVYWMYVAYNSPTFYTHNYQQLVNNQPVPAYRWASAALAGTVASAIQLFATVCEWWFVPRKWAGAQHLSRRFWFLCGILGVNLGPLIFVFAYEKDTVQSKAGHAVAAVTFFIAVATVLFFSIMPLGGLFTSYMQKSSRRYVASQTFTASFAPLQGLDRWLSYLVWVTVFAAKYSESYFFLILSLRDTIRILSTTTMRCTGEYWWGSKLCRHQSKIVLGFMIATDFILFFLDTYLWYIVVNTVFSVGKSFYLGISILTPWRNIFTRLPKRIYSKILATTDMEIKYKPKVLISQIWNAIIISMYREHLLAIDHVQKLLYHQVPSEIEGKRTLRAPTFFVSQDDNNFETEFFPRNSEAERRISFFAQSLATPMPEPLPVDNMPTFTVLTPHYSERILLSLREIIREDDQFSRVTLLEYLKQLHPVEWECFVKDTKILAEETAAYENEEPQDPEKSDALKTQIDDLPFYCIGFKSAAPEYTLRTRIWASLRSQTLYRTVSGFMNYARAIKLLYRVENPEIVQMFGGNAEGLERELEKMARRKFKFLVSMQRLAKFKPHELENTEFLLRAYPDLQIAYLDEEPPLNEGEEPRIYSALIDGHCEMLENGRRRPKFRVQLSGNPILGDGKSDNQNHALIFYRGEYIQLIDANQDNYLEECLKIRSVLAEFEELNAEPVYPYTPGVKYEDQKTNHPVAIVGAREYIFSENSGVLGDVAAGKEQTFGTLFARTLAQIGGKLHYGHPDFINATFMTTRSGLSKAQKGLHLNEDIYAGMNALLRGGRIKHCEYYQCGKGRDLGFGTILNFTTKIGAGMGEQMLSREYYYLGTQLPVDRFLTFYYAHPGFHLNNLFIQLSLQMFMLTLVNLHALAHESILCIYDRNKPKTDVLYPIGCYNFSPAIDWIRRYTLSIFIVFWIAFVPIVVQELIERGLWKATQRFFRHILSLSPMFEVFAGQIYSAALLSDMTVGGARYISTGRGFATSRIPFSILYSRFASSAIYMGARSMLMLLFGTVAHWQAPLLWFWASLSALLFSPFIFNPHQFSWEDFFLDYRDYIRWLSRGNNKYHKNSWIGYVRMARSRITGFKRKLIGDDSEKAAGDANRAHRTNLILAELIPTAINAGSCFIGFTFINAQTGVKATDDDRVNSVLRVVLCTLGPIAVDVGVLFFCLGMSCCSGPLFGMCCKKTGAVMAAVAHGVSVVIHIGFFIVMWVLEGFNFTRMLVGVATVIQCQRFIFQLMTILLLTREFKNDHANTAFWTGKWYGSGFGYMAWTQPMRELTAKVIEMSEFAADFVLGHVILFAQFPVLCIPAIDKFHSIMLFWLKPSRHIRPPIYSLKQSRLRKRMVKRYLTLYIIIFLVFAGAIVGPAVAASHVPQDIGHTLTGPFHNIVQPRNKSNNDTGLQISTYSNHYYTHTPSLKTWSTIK

[3] = target: 1,3-beta-glucan synthase (Candida glabrata, UniProt F5BCZ9, D666G); test: Inhibition of Candida glabrata isolate 41400 1,3-beta-D-glucan synthase wild type Fks1p/Fks2p D666G mutant; outline: as §1
[4] = target: 1,3-beta-glucan synthase (Candida glabrata, UniProt F5BCZ9, F659S); test: Inhibition of Candida glabrata isolate 41026 1,3-beta-D-glucan synthase wild type Fks1p/Fks2p F659S mutant; outline: as §1
Sequence of 1,3-beta-glucan synthase (Candida glabrata, UniProt F5BCZ9, F659S) (F5BCZ9 entry or part of it F659S): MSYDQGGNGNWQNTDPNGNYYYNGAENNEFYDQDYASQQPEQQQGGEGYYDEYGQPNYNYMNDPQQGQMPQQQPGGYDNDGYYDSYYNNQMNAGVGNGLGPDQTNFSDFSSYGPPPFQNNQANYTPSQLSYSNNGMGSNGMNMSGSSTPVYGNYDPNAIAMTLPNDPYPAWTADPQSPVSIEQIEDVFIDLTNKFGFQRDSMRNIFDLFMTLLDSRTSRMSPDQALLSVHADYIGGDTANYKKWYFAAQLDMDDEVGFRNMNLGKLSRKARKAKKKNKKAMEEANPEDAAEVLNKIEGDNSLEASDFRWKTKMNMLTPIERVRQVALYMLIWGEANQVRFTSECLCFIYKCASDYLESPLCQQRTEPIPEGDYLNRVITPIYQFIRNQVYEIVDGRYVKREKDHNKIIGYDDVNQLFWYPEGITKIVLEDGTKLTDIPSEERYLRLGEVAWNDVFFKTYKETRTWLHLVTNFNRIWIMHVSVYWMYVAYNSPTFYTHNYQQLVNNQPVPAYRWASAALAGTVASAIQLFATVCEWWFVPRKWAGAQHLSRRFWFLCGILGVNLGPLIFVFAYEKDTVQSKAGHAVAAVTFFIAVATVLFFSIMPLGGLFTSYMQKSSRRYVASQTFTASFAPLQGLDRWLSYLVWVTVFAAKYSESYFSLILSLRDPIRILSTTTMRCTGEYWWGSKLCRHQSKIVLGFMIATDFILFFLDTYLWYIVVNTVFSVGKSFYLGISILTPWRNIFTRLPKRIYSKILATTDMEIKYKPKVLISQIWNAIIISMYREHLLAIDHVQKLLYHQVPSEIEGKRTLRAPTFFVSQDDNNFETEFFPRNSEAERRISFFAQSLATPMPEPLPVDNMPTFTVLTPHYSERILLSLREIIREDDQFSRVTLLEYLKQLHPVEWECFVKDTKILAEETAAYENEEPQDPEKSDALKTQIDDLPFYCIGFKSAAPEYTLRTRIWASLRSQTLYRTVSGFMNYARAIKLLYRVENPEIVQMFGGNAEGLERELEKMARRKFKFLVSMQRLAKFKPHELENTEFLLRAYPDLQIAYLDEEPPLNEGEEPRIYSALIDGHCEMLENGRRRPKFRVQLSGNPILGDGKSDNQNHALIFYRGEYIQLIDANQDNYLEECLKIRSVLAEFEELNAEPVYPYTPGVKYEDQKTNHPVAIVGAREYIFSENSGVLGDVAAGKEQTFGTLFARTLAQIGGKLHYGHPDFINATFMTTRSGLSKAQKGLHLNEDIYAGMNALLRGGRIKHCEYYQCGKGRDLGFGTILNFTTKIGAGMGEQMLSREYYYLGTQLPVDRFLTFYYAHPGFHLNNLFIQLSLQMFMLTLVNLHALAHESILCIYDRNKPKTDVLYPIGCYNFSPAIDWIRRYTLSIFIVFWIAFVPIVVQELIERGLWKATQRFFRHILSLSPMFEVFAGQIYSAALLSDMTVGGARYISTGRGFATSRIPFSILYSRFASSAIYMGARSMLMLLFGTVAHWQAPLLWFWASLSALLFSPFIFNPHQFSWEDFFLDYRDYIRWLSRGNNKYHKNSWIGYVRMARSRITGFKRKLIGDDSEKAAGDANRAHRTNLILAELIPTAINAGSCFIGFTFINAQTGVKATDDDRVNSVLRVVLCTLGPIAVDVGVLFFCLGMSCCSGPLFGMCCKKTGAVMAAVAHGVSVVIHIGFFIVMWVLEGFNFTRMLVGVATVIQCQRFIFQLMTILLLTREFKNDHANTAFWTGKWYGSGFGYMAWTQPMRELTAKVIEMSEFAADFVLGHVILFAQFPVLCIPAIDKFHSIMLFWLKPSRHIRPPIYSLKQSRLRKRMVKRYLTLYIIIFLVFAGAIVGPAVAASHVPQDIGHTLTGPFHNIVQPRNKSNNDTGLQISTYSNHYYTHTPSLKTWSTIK

[5] = target: 1,3-beta-glucan synthase (Candida glabrata, UniProt E2GKZ4, S629P); test: Inhibition of Candida glabrata isolate 5847 1,3-beta-D-glucan synthase Fks1p S629P mutant/wild type Fks2p; outline: as §1
[6] = target: 1,3-beta-glucan synthase (Candida glabrata, UniProt E2GKZ4, D632E); test: Inhibition of Candida glabrata isolate 3169 1,3-beta-D-glucan synthase Fks1p D632E mutant/wild type Fks2p; outline: as §1
[7] = target: 1,3-beta-glucan synthase (Candida glabrata, UniProt F5BCZ9, F659V); test: Inhibition of Candida glabrata isolate 234 1,3-beta-D-glucan synthase wild type Fks1p/Fks2p F659V mutant; outline: as §1
[8] = target: 1,3-beta-glucan synthase (Candida glabrata, UniProt F5BCZ9, D666E); test: Inhibition of Candida glabrata isolate 42031 1,3-beta-D-glucan synthase wild type Fks1p/Fks2p D666E mutant; outline: as §1
[9] = target: 1,3-beta-glucan synthase (Candida glabrata, UniProt F5BCZ9, W1375L); test: Inhibition of Candida glabrata isolate 5416 1,3-beta-D-glucan synthase wild type Fks1p/Fks2p W1375L mutant; outline: as §1

CCC(C)CC(C)CCCCCCCCC(=O)N[C@H]1C[C@@H](O)[C@@H](NCCN)NC(=O)[C@@H]2[C@@H](O)CCN2C(=O)[C@H]([C@H](O)CCN)NC(=O)[C@H]([C@H](O)[C@@H](O)c2ccc(O)cc2)NC(=O)[C@@H]2C[C@@H](O)CN2C(=O)[C@H]([C@@H](C)O)NC1=O (some centres undefined) [CHEBI:474180]
IC50 [1]: 5120 nM | IC50 [2]: 166 nM | IC50 [3]: 507 nM | IC50 [4]: 1060 nM | IC50 [5]: 4990 nM | IC50 [6]: 845 nM | IC50 [7]: 115 nM | IC50 [8]: 258 nM | IC50 [9]: 608 nM
